Assay outcomes from PubChem.
Only some compounds are listed: those with a hit (about 1.9% of all), similar ones and a draw of the others.
EBNA-1 inh – blocks EBNA-1 binding to DNA. EBNA-1 DNA binding, fluorescence polarization. inhibition, % at 14.8 µM. actives 0.34% (n = 300,000); in the data active means inhibition above about 28%
PP1 counter – counter-screen for PP5 inhibitors: inhibitors of human PP1-alpha | P62136 | purified PP1alpha, OMFP fluorescence | inhibition, % at 6.7 µM | actives 0.9% (n = 320,000);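 active means inhibition above the mean inhibition of all tested compounds plus 3 SD, computed separately for each screening campaign, cut at about 15% in these data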
ZTA counter – blocks Epstein-Barr virus ZTA, an EBNA-1 counter-screen; P03206; ZTA-DNA binding, fluorescence polarization; inhibition, % at 11 µM; actives 0.15% (n = 320,000); in the data active means inhibition above about 33%
HCV core dimer – HCV core protein dimerization inhibition. TR-FRET GST/Flag-core106 dimerization, 1536-well. inhibition, % at 5 µM. actives 0.33% (n = 300,000);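 active means inhibition above the mean of all tested compounds plus 3 SD, set per screening campaign, cut at about 45% in these data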
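Assay system: GST-tagged and Flag-tagged HCV core protein residues 1-106 / Times: compound-protein-antibody incubation 4 h at 22.5 °C / Signal: time-resolved FRET, ex 340 nm, em 617 and 671 nm / Evaluation: % inhibition based on acceptor/donor emission ratio / Benchmarks: wells lacking GST-core106 and wells with excess unlabelled core106 / Repeats: singlicate, one well per compound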
NS3 helicase inh – HCV NS3 helicase inhibition. AID 1800. inhibition, % at 10.9 µM. NS3 helicase DNA unwinding, Cy5 molecular beacon fluorescence. actives 0.56% (n = 290,000);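 active means inhibition above the mean of all tested compounds plus 3 SD, set per campaign, cut at about 35% in these data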
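Compound dosing – single dose, 10.9 µM nominal final, DMSO 0.8% final · System – NS3 helicase fragment of HCV · Buffer or medium – MOPS pH 6.5, MgCl2, DTT, Tween20, BSA · Signal – Cy5 beacon fluorescence read at start and 1 h · Also added – annealed dual-labelled DNA beacon duplex, ATP-started · Schedule – 1 h at 25 °C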
PP1 inh confirm – human PP1 phosphatase inhibition, confirmation | purified PP1alpha, OMFP substrate fluorescence | actives 52% (n = 1,900) | shares compounds with PP1 counter | AID 2358 | inhibition, % at 6.7 µM;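 active means mean PP1 inhibition above a set limit taken from the earlier primary screen, cut at about 15% in these data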
PP5 inh counter – PP5 phosphatase inhibition, counter-screen for PP1 inhibitors; shares compounds with PP1 counter; purified PP5c, OMFP fluorescence; inhibition, % at 6.7 µM; actives 4% (n = 1,900);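 active means mean PP5 inhibition over triplicate wells above about 9.5% taken from the earlier PP1 screen, limit read from the data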
A number is an active result; - = inactive; . = not tested or not shown.

SMILES | EBNA-1 inh | PP1 counter | ZTA counter | HCV core dimer | NS3 helicase inh | PP1 inh confirm | PP5 inh counter
COc1cccc(N2CC(C(=O)Nc3nnc(SCC(=O)Nc4cc(C)on4)s3)CC2=O)c1 (stereo not given) | - | - | - | - | - | . | .
O=C1C2C3C=CC(C4CC34)C2C(=O)N1CCCCN1CCN(c2ccc(F)cc2)CC1 (stereo not given) | - | - | - | - | . | . | .
O=c1ccc2cc3c([nH]c4ccc(Br)cc43)oc-2c1O | - | 58 | - | - | - | 37 | -
COc1ccc(C2=NN(C(=O)CCC(=O)O)C(c3ccccc3)C2)cc1 (stereo not given) | . | . | . | . | - | . | .
CN1CCN(C(=S)NC(=O)c2ccco2)CC1 | - | - | - | - | - | . | .
COc1ccc(Nc2nc(Nc3ccc(OC)cc3)nc(-n3[nH]c(=O)c(C)c3C)n2)cc1 | - | 23 | - | - | - | 23 | -
CC1(c2ccccc2)CC(C)(C)N2C(=O)C(=O)c3cccc1c32 (stereo not given) | - | 24 | - | - | - | 18 | -
O=C(O)C1C2CCC(O2)C1C(=O)Nc1ccccc1Br (stereo not given) | - | 68 | - | - | - | 25 | 33
Cc1cc(C)n(Cc2ccc(C(=O)N/N=C/c3ccc(-c4ccc([N+](=O)[O-])cc4)o3)o2)n1 | - | 33 | - | - | - | 28 | -
CCCCCCSc1cc(-c2nc3cc(C)ccn3c2NC2CCCCC2)ccc1OC | - | 22.5 | - | - | . | - | -
Cc1ccc(CN2C(=O)c3ccccc3NC2c2cc(Br)ccc2O)cc1 (stereo not given) | - | - | - | - | - | . | .
Cc1ccc(C(=O)OC(C)C(=O)Nc2ccc3c(c2)OCO3)c(O)c1 (stereo not given) | . | - | - | . | . | . | .
O=C(NCc1ccc(Cl)cc1)c1cc(-c2cccs2)on1 | - | 21 | - | - | - | 25 | -
O=C(CCN1C(=O)/C(=C\c2cccs2)SC1=S)NC1=NCCS1 | - | - | - | - | - | . | .
O=C(Cc1ccccc1)Nc1ccc(N2CCCC2)cc1 | - | 25 | - | - | - | - | -
Cc1ccc(F)cc1NC(=O)C1C2CCC(O2)C1C(=O)O (stereo not given) | - | 55 | - | - | - | 20 | 26
NNC(=O)c1ccc(COc2ccc3ccccc3c2)cc1 | - | 21.5 | - | - | - | - | -
Cc1nc(SC2CC(=O)N(c3ccccc3)C2=O)n[nH]1 (stereo not given) | - | 21 | - | - | - | - | -
